We go through 11 compounds from ChEMBL document CHEMBL1140237, “6-(2-Phenylethyl)nicotine: a novel nicotinic cholinergic receptor ligand” (Bioorg Med Chem Lett, 2005).

As usually defined, the Ki is the dissociation constant of the complex between target and ligand, obtained from inhibition or displacement. Low values mean a stronger hold on the target, high ones a looser hold on the target.

For experiment [1], the system named is Mus musculus. The experiment in a line: Nicotine-like action of the compound tested in mouse in hypothermia assay at 15 mg/kg sc dose; NA = Not active. Details: dose 15 mg/kg. Format: functional, organism-based. The gist of the method:
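Male ICR mice (20–25 g), at least six per dose, given compound or saline sc. Rectal temperature read by thermistor probe inserted 24 mm, just before and 30 min after injection.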

Experiment [2] deals with Mus musculus. The experiment in a line: Nicotine-like action of the compound tested in mouse in spontaneous activity assay at 15 mg/kg sc dose; NA = Not active. The experiment is classed as functional, organism-based. Also noted: dose 15 mg/kg. The gist of the method: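 Male ICR mice (20–25 g), at least six per dose, given compound or 0.9% saline sc. Placed in individual photocell activity cages 5 min after injection. Beam interruptions counted over the next 10 min.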

In experiment [3] the target is T1, Neuronal acetylcholine receptor; alpha4/beta2 (Rattus norvegicus, UniProt P09483+P12390). Put plainly: Inhibition of [3H]epibatidine binding to rat Nicotinic acetylcholine receptor alpha4-beta2. Format: protein-complex assay.
T1 sequence (P09483 whole entry): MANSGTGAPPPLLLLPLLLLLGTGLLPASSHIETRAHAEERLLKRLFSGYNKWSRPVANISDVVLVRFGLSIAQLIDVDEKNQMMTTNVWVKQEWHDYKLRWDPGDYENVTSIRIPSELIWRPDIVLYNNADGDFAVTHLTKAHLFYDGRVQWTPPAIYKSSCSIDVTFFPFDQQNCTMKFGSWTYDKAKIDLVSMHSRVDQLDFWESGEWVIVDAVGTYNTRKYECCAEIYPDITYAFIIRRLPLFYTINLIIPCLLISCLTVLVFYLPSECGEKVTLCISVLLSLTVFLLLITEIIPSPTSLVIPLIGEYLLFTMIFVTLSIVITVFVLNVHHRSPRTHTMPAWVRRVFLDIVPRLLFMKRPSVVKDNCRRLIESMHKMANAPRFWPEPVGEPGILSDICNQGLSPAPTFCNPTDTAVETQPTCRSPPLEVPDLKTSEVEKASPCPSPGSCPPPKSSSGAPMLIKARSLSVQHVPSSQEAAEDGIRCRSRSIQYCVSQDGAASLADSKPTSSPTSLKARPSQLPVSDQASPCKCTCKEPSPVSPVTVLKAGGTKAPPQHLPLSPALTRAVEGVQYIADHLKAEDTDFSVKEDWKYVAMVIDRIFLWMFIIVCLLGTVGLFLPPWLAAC
T1 sequence (P12390 whole entry): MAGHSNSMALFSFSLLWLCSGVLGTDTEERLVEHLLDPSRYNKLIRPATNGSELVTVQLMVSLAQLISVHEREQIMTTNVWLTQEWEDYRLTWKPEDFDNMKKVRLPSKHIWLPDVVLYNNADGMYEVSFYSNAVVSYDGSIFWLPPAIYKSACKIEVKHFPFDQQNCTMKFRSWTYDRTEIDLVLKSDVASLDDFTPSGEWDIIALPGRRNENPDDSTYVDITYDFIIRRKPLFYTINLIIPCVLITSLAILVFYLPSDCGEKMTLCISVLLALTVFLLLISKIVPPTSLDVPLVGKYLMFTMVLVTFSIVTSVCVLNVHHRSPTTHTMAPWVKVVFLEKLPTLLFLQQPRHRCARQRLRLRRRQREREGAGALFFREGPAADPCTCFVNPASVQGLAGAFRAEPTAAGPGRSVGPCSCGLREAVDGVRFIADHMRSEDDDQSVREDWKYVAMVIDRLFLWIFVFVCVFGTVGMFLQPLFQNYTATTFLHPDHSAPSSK
Experiment [4] has as its target T1, Neuronal acetylcholine receptor; alpha4/beta2. Put plainly: Inhibition of [3H](-)-nicotine binding to rat brain (minus cerebellum) Nicotinic acetylcholine receptor alpha4-beta2. Format: tissue-based. The gist of the method: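 Rat brain homogenate with cerebellum removed, labelled with [3H](-)nicotine. IC50 taken from a plot of log concentration against percent displacement, then converted to Ki. At least triplicate.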

The subject of experiment [5] is Mus musculus. Put plainly: Percent of maximal possible antinociceptive effect at 15 mg/kg dose; failed to produce effect. Format: functional.
Experiment [6] addresses Neuronal acetylcholine receptor; alpha2/beta2 (Rattus norvegicus, UniProt P12389+P12390). Put plainly: Binding affinity for rat Nicotinic acetylcholine receptor alpha2-beta2. The experiment is classed as protein-complex assay. The method in brief: (§1)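 Binding run by the NIMH Psychoactive Drug Screening Program under standard protocols, using cloned rat receptor preparations.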

Experiment [7] concerns the target Neuronal acetylcholine receptor; alpha2/beta4 (Rattus norvegicus, UniProt P12389+P12392). The experiment in a line: Binding affinity for rat Nicotinic acetylcholine receptor alpha2-beta4. The experiment is classed as protein-complex assay. The method in brief: as §1
The target in experiment [8] is Neuronal acetylcholine receptor; alpha3/beta2 (Rattus norvegicus, UniProt P04757+P12390). The experiment in a line: Binding affinity for rat Nicotinic acetylcholine receptor alpha3-beta2. Format: protein-complex assay. The gist of the method: as §1
Neuronal acetylcholine receptor; alpha3/beta2, sequence (P04757 whole entry): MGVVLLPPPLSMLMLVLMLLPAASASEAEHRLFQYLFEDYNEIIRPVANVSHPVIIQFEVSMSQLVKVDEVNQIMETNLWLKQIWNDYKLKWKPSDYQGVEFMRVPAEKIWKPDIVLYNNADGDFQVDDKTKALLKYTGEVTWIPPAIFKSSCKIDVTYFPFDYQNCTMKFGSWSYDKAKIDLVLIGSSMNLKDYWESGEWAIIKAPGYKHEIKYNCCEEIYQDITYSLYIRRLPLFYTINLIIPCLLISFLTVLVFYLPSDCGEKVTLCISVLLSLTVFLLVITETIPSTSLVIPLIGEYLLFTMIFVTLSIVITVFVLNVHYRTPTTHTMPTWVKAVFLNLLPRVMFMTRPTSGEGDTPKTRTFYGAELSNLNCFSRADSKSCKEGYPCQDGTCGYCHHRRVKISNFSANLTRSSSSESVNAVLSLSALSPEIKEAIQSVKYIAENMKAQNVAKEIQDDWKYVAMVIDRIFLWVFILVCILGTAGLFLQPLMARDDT
Neuronal acetylcholine receptor; alpha3/beta2, sequence (P12390 whole entry): as the sequence (P12390 whole entry) above
Experiment [9] has as its target Neuronal acetylcholine receptor; alpha3/beta4 (Rattus norvegicus, UniProt P04757+P12392). The experiment in a line: Binding affinity for rat Nicotinic acetylcholine receptor alpha3-beta4. Format: protein-complex assay. The method in brief:
as §1

The target in experiment [10] is Neuronal acetylcholine receptor; alpha4/beta4 (Rattus norvegicus, UniProt P09483+P12392). The experiment in a line: Binding affinity for rat Nicotinic acetylcholine receptor alpha4-beta4. Format: protein-complex assay. The method in brief: as §1
Neuronal acetylcholine receptor; alpha4/beta4, sequence (P09483 whole entry): as the sequence (P09483 whole entry) above
Neuronal acetylcholine receptor; alpha4/beta4, sequence (P12392 whole entry): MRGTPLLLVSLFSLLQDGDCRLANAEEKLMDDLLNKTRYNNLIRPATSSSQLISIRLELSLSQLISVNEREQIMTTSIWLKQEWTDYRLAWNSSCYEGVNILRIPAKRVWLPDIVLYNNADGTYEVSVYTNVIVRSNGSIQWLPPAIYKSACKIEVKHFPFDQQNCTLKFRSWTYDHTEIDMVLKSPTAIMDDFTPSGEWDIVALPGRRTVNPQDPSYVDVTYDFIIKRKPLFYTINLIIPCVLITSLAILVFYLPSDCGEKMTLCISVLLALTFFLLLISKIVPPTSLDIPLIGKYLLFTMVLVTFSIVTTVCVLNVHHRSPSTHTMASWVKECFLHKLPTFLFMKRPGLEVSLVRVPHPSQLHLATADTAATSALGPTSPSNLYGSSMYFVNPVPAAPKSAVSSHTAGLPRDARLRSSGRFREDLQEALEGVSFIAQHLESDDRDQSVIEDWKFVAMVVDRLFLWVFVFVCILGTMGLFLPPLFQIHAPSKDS

Active and inactive are the calls of the source. No cut-off for these calls is given here.

Neuronal acetylcholine receptor; alpha3/beta4, sequence (P04757 whole entry): as the sequence (P04757 whole entry) above
Neuronal acetylcholine receptor; alpha3/beta4, sequence (P12392 whole entry): as the sequence (P12392 whole entry) above
Neuronal acetylcholine receptor; alpha2/beta4, sequence (P12389 whole entry): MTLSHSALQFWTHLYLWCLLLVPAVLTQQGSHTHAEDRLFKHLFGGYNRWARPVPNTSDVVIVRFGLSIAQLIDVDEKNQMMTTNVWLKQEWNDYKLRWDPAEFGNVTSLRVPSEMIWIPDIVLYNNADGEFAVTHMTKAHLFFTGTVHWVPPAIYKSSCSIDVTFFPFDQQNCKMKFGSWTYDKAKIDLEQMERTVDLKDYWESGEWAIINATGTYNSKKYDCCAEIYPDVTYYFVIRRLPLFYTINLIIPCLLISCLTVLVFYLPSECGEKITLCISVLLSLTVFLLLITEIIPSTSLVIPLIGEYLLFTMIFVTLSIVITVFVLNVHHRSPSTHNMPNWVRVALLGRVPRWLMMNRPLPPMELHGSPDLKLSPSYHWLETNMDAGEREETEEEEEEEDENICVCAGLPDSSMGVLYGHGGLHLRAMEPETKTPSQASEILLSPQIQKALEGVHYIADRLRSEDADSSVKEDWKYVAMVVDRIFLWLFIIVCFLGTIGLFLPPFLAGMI
Neuronal acetylcholine receptor; alpha2/beta4, sequence (P12392 whole entry): as the sequence (P12392 whole entry) above
Neuronal acetylcholine receptor; alpha2/beta2, sequence (P12389 whole entry): as the sequence (P12389 whole entry) above
Neuronal acetylcholine receptor; alpha2/beta2, sequence (P12390 whole entry): as the sequence (P12390 whole entry) above

As to `CN1CCCC1c1ccc(CCc2ccccc2)nc1` (stereo not given), the outcome in the experiment on Mus musculus [1] and in the experiment with Mus musculus [2] was inactive. Further, the inhibitory constant (Ki) in [3] came out at 200 nM; in [4], 15 nM; in experiment [6], 490 nM; in experiment [7] it was 1200 nM; in experiment [8], 2000 nM; in experiment [9] it was 4600 nM. Further, the inhibitory constant (Ki) in [10] was 400 nM. The compound further had an MPE in the experiment on Mus musculus [5] of 2%.
In turn, `CCc1ccc(C2CCCN2C)cn1` (stereo not given) came in with a Ki in experiment [4] of 5.6 nM.
Regarding `CN1CCCC1c1ccc(CCc2ccc(Cl)cc2)nc1` (stereo not given), affinity in [4] was put at a Ki of 40 nM.
As for `CN1CCCC1c1ccc(CCCc2ccccc2)nc1` (single isomer, unassigned; (+)), the inhibition constant (Ki) in experiment [4] was > 10000 nM.
On the same count and under the same terms, the value for `CCN(C)CCc1ccc(CCc2ccccc2)nc1` was > 10000 nM; that for `CN1CCCC1c1ccc(/C=C/c2ccccc2)nc1` (stereo not given) was 350 nM.
`CN1CCCC1c1ccc(CC(O)c2ccccc2)nc1` (stereo not given): affinity in experiment [4] was put at a Ki of 275 nM.
Still for that read-out and setting: the value for `CCCc1ccc(C2CCCN2C)cn1` (stereo not given) was 17 nM.
`COc1ccc(CCc2ccc(C3CCCN3C)cn2)cc1` (stereo not given) registered a Ki in experiment [4] of 10 nM.
Consider `CN1CCCC1c1ccc(C(=O)O)nc1` (stereo not given), for which the Ki in [4] is > 10000 nM.
Take `CN1CCCC1c1ccc(CCCc2ccccc2)nc1` (single isomer, unassigned; (-)): the affinity in [4] corresponds to a Ki of 72 nM.
